From ChEMBL document CHEMBL4842338, “System-oriented optimization of multi-target 2,6-diaminopurine derivatives: Easily accessible broad-spectrum antivirals active against flaviviruses, influenza virus and SARS-CoV-2” (Eur J Med Chem, 2021)

Legend:
[1] = Selectivity index, ratio of CC50 for human A549 cells to IC50 for Influenza A Puerto Rico/8/34/H1N1 infected in human A549 cells; assay type: toxicity, cell-based; settings: read-out: Selectivity Index
How it was run: (§1)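 MDCK or A549 cells (2.5 × 10⁵/well) infected with A/Puerto Rico/8/34 H1N1 for 1 h at 37 °C, then washed. Compound (0.5–20 μM) added in 2% FBS medium for 24 h, with DMSO final ≤0.2%. Virus in supernatants read by hemagglutination. CC₅₀ by MTT (2 × 10⁴ cells/well, same concentrations, 24 h, absorbance 570 nm). SI = CC₅₀/IC₅₀.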

[2] = tested on: Influenza A virus; assay: Antiviral activity against Influenza A Puerto Rico/8/34/H1N1 infected in human A549 cells assessed as inhibition of viral replication after 24 hrs by hemagglutination assay; assay type: functional, organism-based; settings: A/Puerto Rico/8/1934(H1N1), A549, 24 h
[3] = tested on: A549; assay: Cytotoxicity against human A549 cells assessed as reduction in cell viability measured after 24 hrs by MTT assay; assay type: cell-based; settings: a549, 24 h
[4] = Cytotoxicity against human Huh-7 cells assessed as reduction in cell viability by Celltiter-Glo luminescent cell viability assay; assay type: cell-based; settings: Huh-7 cells
How it was run: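 Compound-exposed cells assessed by CellTiter-Glo luminescence versus DMSO control; CC50 from dose-response.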

[5] = tested on: dengue virus type 2; assay: Antiviral activity against Dengue virus serotype 2 New Guinea C infected in pre-seeded Huh-7 cells assessed as inhibition of viral replication incubated for 72 hrs by immunodetection based secondary yield reduction assay; assay type: functional, organism-based; settings: Dengue virus, New Guinea C, Huh-7, 72 h; read-out: IC50
[6] = Selectivity index, ratio of CC50 for human Huh-7 cells to IC50 for Dengue virus serotype 2 New Guinea C infected in pre-seeded Huh-7 cells assessed as inhibition of viral replication incubated for 72 hrs by immunodetection based secondary yield reduction assay; assay type: toxicity, cell-based; settings: read-out: Selectivity Index
[7] = tested on: Zika virus; assay: Antiviral activity against Zika virus H/PF/2013 infected in pre-seeded Huh-7 cells assessed as inhibition of viral replication incubated for 72 hrs by immunodetection based secondary yield reduction assay; assay type: functional, organism-based; settings: H/PF/2013, Huh-7, 72 h
[8] = Selectivity index, ratio of CC50 for human Huh-7 cells to IC50 for Zika virus H/PF/2013 infected in pre-seeded Huh-7 cells assessed as inhibition of viral replication incubated for 72 hrs by immunodetection based secondary yield reduction assay; assay type: toxicity, cell-based; settings: read-out: Selectivity Index
[9] = tested on: MDCK; assay: Cytotoxicity against MDCK cells assessed as reduction in cell viability measured after 24 hrs by MTT assay; assay type: cell-based, Canis lupus familiaris; settings: dog, mdck, 24 h
[10] = tested on: Influenza A virus; assay: Antiviral activity against Influenza A Puerto Rico/8/34/H1N1 infected in MDCK cells assessed as inhibition of viral replication measured in supernatants of infected cells after 24 hrs by hemagglutination assay; assay type: functional, organism-based; settings: A/Puerto Rico/8/1934(H1N1)
[11] = Selectivity index, ratio of CC50 for MDCK cells to IC50 for Influenza A Puerto Rico/8/34/H1N1 infected in MDCK cells; assay type: toxicity, cell-based; settings: dog, read-out: Selectivity Index; how it was run: as §1
[12] = Inhibition of Dengue virus 2 […] RNA dependent RNA polymerase incubated for 10 mins by picogreen staining based fluorescent analysis (Rvb= 0.27+/-0.03 uM); design: species or system dengue virus type 2
[13] = Inhibition of full length Dengue virus 2 NS5 RNA dependent RNA polymerase incubated for 10 mins by picogreen staining based fluorescent analysis (Rvb= 0.32+/-0.05 uM); design: species or system dengue virus type 2
[14] = Inhibition of full length ZIKA virus NS5 RNA dependent RNA polymerase incubated for 10 mins by picogreen staining based fluorescent analysis (Rvb= 1+/-0.2 uM)
[15] = Inhibition of DENV NS5-MTase domain using GpppA2'OMe-RNA74 as a substrate incubated for 30 mins by filter binding assay; design: species or system dengue virus type 2
How it was run: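 MTase (1 μM) incubated with increasing inhibitor in 40 mM Tris-HCl pH 7.5, 5 mM DTT, 10 μM AdoMet ([3H]-labelled), 0.5 μM GpppA2′OMe-RNA74 substrate, 30 °C for 30 min; stopped in ice-cold 100 μM AdoHcy; DEAE filter binding, scintillation counting.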

[16] = Inhibition of full length ZIKV NS5-MTase domain using 7MeGpppAC4 as a substrate incubated for 30 mins by filter binding assay; design: species or system Zika virus
[17] = target: Src (Proto-oncogene tyrosine-protein kinase Src) (Homo sapiens, UniProt P12931); assay: Inhibition of human recombinant N terminal His6 tagged full length Src assessed as residual activity at 5 uM using KVEKIGEGTYGVVYK as a substrate in the presence of NP-40 incubated for 10 mins by scintillation counting analysis relative to control; settings: probe KVEKIGEGTYGVVYK, read-out: Activity
Src (Proto-oncogene tyrosine-protein kinase Src), sequence (P12931 2-536 limits assumed): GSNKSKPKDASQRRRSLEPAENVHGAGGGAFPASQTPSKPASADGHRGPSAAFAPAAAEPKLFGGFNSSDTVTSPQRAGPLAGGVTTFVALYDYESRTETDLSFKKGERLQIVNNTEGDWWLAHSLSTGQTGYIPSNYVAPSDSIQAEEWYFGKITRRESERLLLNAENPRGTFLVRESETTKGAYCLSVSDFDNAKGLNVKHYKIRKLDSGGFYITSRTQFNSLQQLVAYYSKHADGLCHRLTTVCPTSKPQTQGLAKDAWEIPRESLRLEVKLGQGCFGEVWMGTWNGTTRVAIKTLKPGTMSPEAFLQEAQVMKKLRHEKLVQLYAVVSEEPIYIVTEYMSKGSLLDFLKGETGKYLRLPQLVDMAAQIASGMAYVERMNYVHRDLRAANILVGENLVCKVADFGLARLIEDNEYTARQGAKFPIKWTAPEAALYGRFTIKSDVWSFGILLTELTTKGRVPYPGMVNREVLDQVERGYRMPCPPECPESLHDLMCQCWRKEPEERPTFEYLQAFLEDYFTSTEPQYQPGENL
How it was run: (§2)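 Compounds at fixed 5 μM; 10–50 ng kinase, substrate and NP-40/BSA per supplementary table, 10 μL at 30 °C for 10 min in low-binding tubes. Reactions spotted on filter, dried, scintillation counted. Mean ± SD of two independent experiments.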

[18] = target: Abl (Tyrosine-protein kinase ABL1) (Homo sapiens, UniProt P00519); assay: Inhibition of human recombinant N terminal His6 tagged Abl (27 to end residue) assessed as residual activity at 5 uM using KKGEAIYAADFA-NH2 as a substrate in the presence of NP-40 incubated for 10 mins by scintillation counting analysis relative to control; settings: probe KKGEAIYAADFA-NH2, read-out: Activity; how it was run: as §2
Abl (Tyrosine-protein kinase ABL1), sequence (P00519 whole entry): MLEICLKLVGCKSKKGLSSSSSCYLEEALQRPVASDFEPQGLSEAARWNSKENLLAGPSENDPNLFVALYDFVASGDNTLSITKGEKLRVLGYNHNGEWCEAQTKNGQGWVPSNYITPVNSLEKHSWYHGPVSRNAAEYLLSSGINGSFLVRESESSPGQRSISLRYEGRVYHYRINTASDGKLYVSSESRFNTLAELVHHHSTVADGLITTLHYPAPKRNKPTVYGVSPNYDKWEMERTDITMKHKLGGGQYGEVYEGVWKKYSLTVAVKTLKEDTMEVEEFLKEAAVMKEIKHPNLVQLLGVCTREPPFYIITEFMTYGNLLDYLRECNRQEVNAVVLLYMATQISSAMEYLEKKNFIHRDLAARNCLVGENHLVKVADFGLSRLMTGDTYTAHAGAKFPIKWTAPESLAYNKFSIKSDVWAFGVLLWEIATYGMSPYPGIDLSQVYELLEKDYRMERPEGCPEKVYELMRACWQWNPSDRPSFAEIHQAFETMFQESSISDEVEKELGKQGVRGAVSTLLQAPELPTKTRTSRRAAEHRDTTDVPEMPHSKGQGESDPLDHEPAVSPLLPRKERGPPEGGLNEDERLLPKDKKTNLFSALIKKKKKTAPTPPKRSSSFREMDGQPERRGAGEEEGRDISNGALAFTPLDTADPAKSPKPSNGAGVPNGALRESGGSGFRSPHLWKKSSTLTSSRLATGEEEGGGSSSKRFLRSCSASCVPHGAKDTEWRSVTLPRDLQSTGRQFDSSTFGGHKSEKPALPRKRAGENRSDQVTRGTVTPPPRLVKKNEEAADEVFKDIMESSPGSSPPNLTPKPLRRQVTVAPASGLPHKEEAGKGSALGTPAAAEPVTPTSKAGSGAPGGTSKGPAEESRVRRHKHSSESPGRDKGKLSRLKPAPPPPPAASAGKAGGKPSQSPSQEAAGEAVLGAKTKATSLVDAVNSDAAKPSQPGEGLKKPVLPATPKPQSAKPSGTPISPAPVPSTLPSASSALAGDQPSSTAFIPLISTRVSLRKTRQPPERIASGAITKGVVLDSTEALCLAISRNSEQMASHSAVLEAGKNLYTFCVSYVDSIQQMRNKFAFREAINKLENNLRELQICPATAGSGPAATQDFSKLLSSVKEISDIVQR

[19] = target: Fyn (Tyrosine-protein kinase Fyn) (Homo sapiens, UniProt P06241); assay: Inhibition of human recombinant N terminal His6 tagged full length Fyn assessed as residual activity at 5 uM using […] as a substrate in the presence of NP-40 incubated for 10 mins by scintillation counting analysis relative to control; settings: probe […], read-out: Activity; how it was run: as §2
Fyn (Tyrosine-protein kinase Fyn), sequence (P06241 whole entry, canonical isoform): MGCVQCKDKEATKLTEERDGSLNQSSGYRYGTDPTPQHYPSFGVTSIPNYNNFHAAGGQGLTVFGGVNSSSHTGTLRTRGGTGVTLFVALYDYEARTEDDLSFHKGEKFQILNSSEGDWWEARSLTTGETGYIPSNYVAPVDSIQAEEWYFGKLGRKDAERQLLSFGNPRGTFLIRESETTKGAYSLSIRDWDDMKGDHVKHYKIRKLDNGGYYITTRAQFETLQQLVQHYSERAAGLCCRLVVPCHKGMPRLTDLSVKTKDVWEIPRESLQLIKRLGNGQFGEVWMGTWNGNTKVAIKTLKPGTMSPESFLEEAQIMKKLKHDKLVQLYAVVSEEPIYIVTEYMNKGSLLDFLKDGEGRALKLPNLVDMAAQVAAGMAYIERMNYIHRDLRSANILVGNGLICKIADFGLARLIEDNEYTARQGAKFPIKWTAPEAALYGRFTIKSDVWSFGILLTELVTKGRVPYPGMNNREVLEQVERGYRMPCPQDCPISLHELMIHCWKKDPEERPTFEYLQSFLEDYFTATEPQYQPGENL

[20] = target: PIK3CA (Phosphatidylinositol 4,5-bisphosphate 3-kinase catalytic subunit alpha isoform) (Homo sapiens, UniProt P42336); assay: Inhibition of human full length PIK3CA assessed as residual activity at 5 uM using PI:PS (1:3) as a substrate incubated for 10 mins by scintillation counting analysis relative to control; settings: full length PIK3CA enzyme, probe PI:PS (1:3), read-out: Activity
PIK3CA (Phosphatidylinositol 4,5-bisphosphate 3-kinase catalytic subunit alpha isoform), sequence (P42336 whole entry, canonical isoform): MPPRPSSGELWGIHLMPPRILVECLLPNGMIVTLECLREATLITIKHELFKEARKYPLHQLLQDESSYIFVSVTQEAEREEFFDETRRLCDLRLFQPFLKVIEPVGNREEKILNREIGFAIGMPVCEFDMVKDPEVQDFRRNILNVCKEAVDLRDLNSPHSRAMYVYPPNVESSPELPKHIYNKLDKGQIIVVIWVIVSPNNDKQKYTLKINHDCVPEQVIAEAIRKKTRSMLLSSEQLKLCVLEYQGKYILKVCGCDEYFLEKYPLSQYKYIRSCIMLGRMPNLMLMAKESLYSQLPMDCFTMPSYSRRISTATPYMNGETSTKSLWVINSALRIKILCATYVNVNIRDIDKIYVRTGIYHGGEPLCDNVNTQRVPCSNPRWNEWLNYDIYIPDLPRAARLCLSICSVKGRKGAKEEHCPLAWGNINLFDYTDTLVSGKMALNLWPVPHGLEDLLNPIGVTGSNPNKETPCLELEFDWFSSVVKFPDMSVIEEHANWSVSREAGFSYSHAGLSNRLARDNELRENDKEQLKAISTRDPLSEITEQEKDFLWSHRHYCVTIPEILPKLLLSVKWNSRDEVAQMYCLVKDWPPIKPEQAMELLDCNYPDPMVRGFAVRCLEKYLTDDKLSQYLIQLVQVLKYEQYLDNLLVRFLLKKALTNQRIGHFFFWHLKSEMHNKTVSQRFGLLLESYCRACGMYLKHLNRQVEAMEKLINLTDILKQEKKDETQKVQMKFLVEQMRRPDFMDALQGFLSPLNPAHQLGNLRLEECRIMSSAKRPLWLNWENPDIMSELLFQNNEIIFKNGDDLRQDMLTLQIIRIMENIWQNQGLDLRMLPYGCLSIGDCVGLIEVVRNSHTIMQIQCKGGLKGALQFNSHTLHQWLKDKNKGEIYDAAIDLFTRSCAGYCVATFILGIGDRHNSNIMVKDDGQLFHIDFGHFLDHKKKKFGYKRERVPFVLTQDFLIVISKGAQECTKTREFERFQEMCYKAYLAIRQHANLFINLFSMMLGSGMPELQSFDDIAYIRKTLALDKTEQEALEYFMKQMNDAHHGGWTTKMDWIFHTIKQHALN
How it was run: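 Radiometric kinase reaction with 10–50 ng enzyme and compound fixed at 5 μM, 10 μL at 30 °C for 10 min. Reactions spotted on filter and counted by scintillation. Residual activity is the mean ± SD of two independent experiments.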

[21] = target: CDK9/cyclin T1 (Homo sapiens, UniProt P50750); assay: Inhibition of human full length CDK9/ His-tagged cT1 assessed as residual activity at 5 uM using CDKtide as a substrate in the presence of BSA incubated for 10 mins by scintillation counting analysis relative to control; assay type: protein-complex assay; settings: full length CDK9/His-tagged cyclin T1 complex, probe CDKtide, read-out: Activity; how it was run: as §2
CDK9/cyclin T1, sequence (O60563 whole entry): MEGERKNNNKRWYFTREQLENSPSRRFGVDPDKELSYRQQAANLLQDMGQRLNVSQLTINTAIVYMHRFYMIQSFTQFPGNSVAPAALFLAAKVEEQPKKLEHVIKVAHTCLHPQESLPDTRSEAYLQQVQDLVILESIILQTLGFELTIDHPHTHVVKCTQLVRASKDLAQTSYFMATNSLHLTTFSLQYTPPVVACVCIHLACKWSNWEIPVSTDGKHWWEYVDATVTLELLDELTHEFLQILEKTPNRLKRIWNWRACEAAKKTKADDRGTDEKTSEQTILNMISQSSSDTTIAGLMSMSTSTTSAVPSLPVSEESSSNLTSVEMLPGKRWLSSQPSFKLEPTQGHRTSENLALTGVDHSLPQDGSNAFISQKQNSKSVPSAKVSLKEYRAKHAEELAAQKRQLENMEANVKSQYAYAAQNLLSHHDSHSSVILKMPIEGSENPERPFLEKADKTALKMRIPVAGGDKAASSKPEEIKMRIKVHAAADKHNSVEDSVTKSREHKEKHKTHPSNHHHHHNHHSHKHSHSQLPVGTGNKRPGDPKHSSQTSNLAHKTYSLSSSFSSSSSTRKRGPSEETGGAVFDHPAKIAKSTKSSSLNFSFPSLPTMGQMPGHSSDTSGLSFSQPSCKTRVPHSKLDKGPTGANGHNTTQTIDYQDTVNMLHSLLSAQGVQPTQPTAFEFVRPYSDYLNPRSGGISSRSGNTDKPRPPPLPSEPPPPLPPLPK
CDK9/cyclin T1, sequence (P50750 whole entry): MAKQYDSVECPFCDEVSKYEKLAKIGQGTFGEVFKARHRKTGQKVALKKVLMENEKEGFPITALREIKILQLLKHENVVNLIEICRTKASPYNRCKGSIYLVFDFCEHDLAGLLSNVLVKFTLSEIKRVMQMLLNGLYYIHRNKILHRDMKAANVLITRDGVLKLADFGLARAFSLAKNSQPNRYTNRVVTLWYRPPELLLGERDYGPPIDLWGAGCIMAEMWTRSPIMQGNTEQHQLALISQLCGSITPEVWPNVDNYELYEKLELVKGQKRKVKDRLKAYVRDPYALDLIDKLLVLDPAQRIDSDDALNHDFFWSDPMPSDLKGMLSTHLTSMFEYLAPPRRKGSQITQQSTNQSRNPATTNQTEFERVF

## Fc1cccc(Nc2nc(NCCOc3ccccc3)nc3[nH]cnc23)c1
[1]
  selectivity ratio: 2.8
[2]
  IC50: 20.8 µM
[3]
  CC50: 58 µM
[4]
  CC50: 200 µM
[5]
  IC50: 12 µM
[6]
  selectivity ratio at 72 h: 17
[7]
  IC50: 2.9 µM
[8]
  selectivity ratio at 72 h: 68
[9]
  CC50: 77 µM
[10]
  IC50: 14 µM
[11]
  selectivity ratio: 5.5
[12]
  IC50: 31.2 µM
[13]
  IC50: > 100 µM
[14]
  IC50: 18.9 µM
[15]
  IC50: Not Active
[16]
  IC50: Not Active
[17]
  activity at 10 min, 5 µM: 45%
[18]
  activity at 10 min, 5 µM: 54%
[19]
  activity at 10 min, 5 µM: > 98%
[20]
  activity at 10 min, 5 µM: 69%
[21]
  activity at 10 min, 5 µM: 87%
